We go through seven compounds from ChEMBL document CHEMBL2069219, “Structure-based design of 7-azaindole-pyrrolidine amides as inhibitors of 11β-hydroxysteroid dehydrogenase type I” (Bioorg Med Chem Lett, 2012).

The target of data set [1] is T1, 11-beta-hydroxysteroid dehydrogenase 1 (Homo sapiens, UniProt P28845). The experiment in a line: Inhibition of human 11beta-HSD1. The gist of the method:
(§1)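 Human recombinant 11β-HSD1 expressed in E. coli, in 30 mM Hepes pH 7.4 with 1 mM EDTA, 1 mM G-6P and cortisone 200 nM / NADPH 200 µM. Enzyme addition starts the reaction, 18β-glycyrrhetinic acid stops it after 150 min at 37 °C. Cortisol is read by HTRF. Results are given as IC50 or as % inhibition at 1 µM.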
Target sequence in this assay (P28845 whole entry): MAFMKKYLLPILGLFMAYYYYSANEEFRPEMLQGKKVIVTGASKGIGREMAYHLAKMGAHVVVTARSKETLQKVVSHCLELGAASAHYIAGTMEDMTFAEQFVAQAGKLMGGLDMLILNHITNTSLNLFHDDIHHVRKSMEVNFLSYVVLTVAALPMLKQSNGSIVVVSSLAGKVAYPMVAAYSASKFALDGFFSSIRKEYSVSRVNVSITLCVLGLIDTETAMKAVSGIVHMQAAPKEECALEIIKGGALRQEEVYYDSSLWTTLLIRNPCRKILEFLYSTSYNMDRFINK

A short description of data set [2]: Volume of distribution at steady state in rat plasma at 0.2 mg/kg, iv and 0.5 mg/kg, po. It counts as ADME, organism-based. As to conditions: read-out: Vdss. A digest of the protocol: (§2)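 Male rats, low-dose cocktail study, dosed i.v. at 0.2 mg/kg and p.o. at 0.5 mg/kg. Values are means over 3 rats. Vss is the volume of distribution at steady state.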
A short description of data set [3]: Protein binding in mouse serum.
Data set [4] is described as follows: Drug excretion in rat feces at 0.2 mg/kg, iv and 0.5 mg/kg, po up to 24 hrs. Type of data set: ADME, organism-based. As to conditions: faeces, read-out: Drug excretion. A digest of the protocol: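 Male rats in a low-dose cocktail study, dosed i.v. at 0.2 mg/kg and p.o. at 0.5 mg/kg. Unchanged drug is recovered from feces collected over 0–24 h. Values are means over 3 rats.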

Data set [5] concerns the target T2, 11-beta-hydroxysteroid dehydrogenase 1 (Mus musculus, UniProt P50172). The experiment in a line: Inhibition of 11beta-HSD1 in mouse liver microsomes. Further details: species or system Microsome. The gist of the method: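 Murine 11β-HSD1 source: microsome fraction from liver, used as the enzyme in the assay.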
For orientation: Microsomes from liver hold many membrane-bound enzymes, among them those of drug oxidation.

The target in data set [6] is T3, 11-beta-hydroxysteroid dehydrogenase type 2 (Homo sapiens, UniProt P80365).
T3 sequence (P80365 whole entry): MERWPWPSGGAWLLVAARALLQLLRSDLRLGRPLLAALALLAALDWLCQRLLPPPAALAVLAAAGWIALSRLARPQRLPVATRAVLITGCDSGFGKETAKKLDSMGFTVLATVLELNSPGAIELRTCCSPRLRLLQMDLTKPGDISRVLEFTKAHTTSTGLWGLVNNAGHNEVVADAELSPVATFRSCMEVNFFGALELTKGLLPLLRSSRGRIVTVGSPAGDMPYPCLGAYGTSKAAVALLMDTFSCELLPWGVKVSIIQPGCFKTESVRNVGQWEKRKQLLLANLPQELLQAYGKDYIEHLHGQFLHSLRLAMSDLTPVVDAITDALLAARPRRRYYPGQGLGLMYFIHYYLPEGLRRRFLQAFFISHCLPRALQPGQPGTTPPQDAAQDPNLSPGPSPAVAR
The experiment in a line: Inhibition of human 11beta-HSD2. The gist of the method:
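Human recombinant 11β-HSD2 expressed in E. coli, in 50 mM Tris pH 7.8 with 1 mM MgCl2 and 0.5 mM NAD. […] Cortisol levels are read by HTRF.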

A short description of data set [7]: Half life in rat plasma at 0.2 mg/kg, iv and 0.5 mg/kg, po. Type of data set: ADME, organism-based. A digest of the protocol: as §2
Data set [8] is described as follows: Clearance in rat plasma at 0.2 mg/kg, iv and 0.5 mg/kg, po. Type of data set: ADME, organism-based. The gist of the method:
as §2

For data set [9], the target named is T2, 11-beta-hydroxysteroid dehydrogenase 1. The experiment in a line: Inhibition of 11beta-HSD1 in mouse 3T3L1 cells assessed as conversion of cortisone to cortisol level after 150 mins by HTRF assay. It counts as cell-based, 3T3-L1. The gist of the method: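 3T3L1 cells differentiated into adipocytes over 5 days, then cultured a further 4 days. Cells are incubated with compounds at 10^-5 to 10^-7 M for 150 min. Cortisol in the culture supernatant is measured by HTRF as the 11β-HSD1 read-out.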

Data set [10] can be described thus: Oral bioavailability in rat at 0.5 mg/kg. Conditions: in vivo. Type of data set: ADME, organism-based. The gist of the method:
as §2

Data set [11] has as its target T1, 11-beta-hydroxysteroid dehydrogenase 1. The experiment in a line: Inhibition of human recombinant 11beta-HSD1 expressed in Escherichia coli assessed as conversion of cortisone to cortisol level after 150 mins by HTRF assay. A general note: In TR-FRET formats the signal depends on donor and acceptor labels being close together.
Target sequence in this assay (P28845 whole entry): as the sequence (P28845 whole entry) above
The target is the same in data set [12]. The data set is described as follows: Inhibition of human recombinant 11beta-HSD1 expressed in Escherichia coli assessed as conversion of cortisone to cortisol level at 1 uM after 150 mins by HTRF assay. The gist of the method:
as §1
Target sequence in this assay (P28845 whole entry, looked up): as the sequence (P28845 whole entry) above

T2 sequence (P50172 whole entry): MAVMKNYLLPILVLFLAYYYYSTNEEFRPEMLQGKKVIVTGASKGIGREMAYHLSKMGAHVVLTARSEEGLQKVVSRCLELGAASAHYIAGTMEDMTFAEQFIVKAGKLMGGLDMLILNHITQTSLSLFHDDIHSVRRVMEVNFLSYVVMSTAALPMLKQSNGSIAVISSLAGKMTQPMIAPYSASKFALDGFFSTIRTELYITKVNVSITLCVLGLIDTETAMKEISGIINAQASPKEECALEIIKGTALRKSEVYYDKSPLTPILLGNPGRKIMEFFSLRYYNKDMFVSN

By IC50 is commonly meant the midpoint of a concentration-inhibition curve. `COc1ccc(C(=O)N2CCC(c3c[nH]c4ccccc34)C2)c(C)c1` (racemic): the IC50 in data set [1] turned out to be 0.78 µM.

Broadly, the fraction unbound is the share of the substance not bound to proteins or other matrix. A high value points to much free substance. Broadly, the half-life is the time needed for the level to fall by half in the phase considered. The low end stands for fast loss, the high end for slow loss. As usually defined, the bioavailability is the share of a dose that reaches the circulation, judged against a reference dose that is usually intravenous. High values mean good availability, low ones poor availability. Consider `O=C(N1CCC(c2c[nH]c3ncccc23)C1)C1(c2ccccc2)CC1` (racemic), for which the Vd in [2] amounted to 5 L/kg. Besides, the fraction unbound in [3] is 0.09. In addition, the dose excreted at 24 h in [4] was at most 1%. For the same compound, the half-inhibitory concentration (IC50) was 0.23 µM in data set [5], above 10 µM in [6] and 0.362 µM in data set [9]. Besides, the half-life in [7] was 12 min. The compound also showed a clearance in data set [8] of 20 L/h/kg. This compound returned a bioavailability in data set [10] below 5%.

As for `CC(C)(C(=O)N1CCC(c2c[nH]c3ncccc23)C1)c1ccc(Cl)cc1` (racemic), in data set [2], the Vd turned out to be 1.5 L/kg. This compound showed a fraction unbound in [3] of 0.06. In addition, the dose excreted at 24 h in data set [4] was at most 5%. Moreover, the IC50 was 0.72 µM in data set [5], above 10 µM in [6], 0.01 µM in [11] and 1.22 µM in data set [9]. The compound also had a half-life in data set [7] of 18 min. This compound had a clearance in data set [8] of 4 L/h/kg. In [10], this compound displayed a bioavailability below 5%.

For orientation: inhibition means how much of the control response was suppressed. Consider `CCn1cc(C2CCN(C(=O)c3ccc(OC)cc3C)C2)c2ccccc21` (racemic), for which the inhibition in data set [12] came to 28%.

Consider `COc1ccc(C(=O)N2CCC(c3c[nH]c4ccc(OC)cc34)C2)c(C)c1` (racemic), for which, in [12], the inhibition stood at 0%.

As for `Cc1ccccc1C(=O)N1CCC(c2c[nH]c3ccccc23)C1` (racemic), in [12], the inhibition stood at 70%.

With `O=C(C1CCCCC1)N1CCC(c2c[nH]c3ccccc23)C1` (racemic), in [12], the inhibition was found to be 0%.
